In ChEMBL document CHEMBL2331331 (J Med Chem, 2013):
Activity calls are given as the source filed them. No cut-off for these calls is given here.

How the values were obtained:
[1] = tested on: Raji; assay: Cytotoxicity against human Raji cells assessed as growth inhibition after 72 hrs by MTT assay
[2] = tested on: MV4-11; assay: Antitumor activity against FLT3-ITD-positive human MV4-11 cells xenografted in NOD-SCID mouse assessed as tumor growth inhibition at 3 mg/kg/day, po administered 18 days measured every 3 days for 18 days; type: functional, organism-based
How it was run: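 NOD-SCID mice (5–6 weeks) implanted sc with 1 × 10⁸/mL MV4-11 cells (100 μL) in serum-free medium. Grouped at 300–500 mm³, six per group, then dosed orally once daily for 18 days. Vehicle was 12.5% castor oil, 12.5% ethanol, 75% water. Tumor volume = long × short²/2, measured every 3 d.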

[3] = AUC (0 to 24 hrs) in Sprague-Dawley rat at 10 mg/kg/day, po; type: ADME, organism-based; set-up: dose 10 mg/kg/day, time < 24 hr, route oral; conditions: plasma
[4] = target: Mitogen-activated protein kinase kinase kinase 9 (Homo sapiens, UniProt P80192); assay: Inhibition of MLK1 (unknown origin)
[5] = target: Serine/threonine-protein kinase PAK 2 (Homo sapiens, UniProt Q13177); assay: Inhibition of PAK2 (unknown origin)
[6] = target: Vascular endothelial growth factor receptor 2 (Danio rerio, UniProt Q5GIT4); assay: (§1) Inhibition of VEGFR2 in transgenic zebrafish embryo assessed as inhibition of intersegmental vessels formation measured 33 hrs post fertilization by fluorescence microscopic analysis
How it was run: (§2)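 FLK-1:EGFP transgenic zebrafish embryos, 10 per well, exposed at 28.5 °C from 15 to 31 hpf to compound in fish water at 1.25, 2.5 or 5 μM (diluted from a 10 mmol/L DMSO stock); 0.3% DMSO as vehicle control. Embryos were imaged at 33 hpf, and ISVs above the yolk extension were scored for length. n = 11, mean ± SD, ANOVA.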

[7] = target: Vascular endothelial growth factor receptor 2 (Danio rerio) (UniProt Q5GIT4); assay: as §1; how it was run: as §2
[8] = target: T1, Receptor-type tyrosine-protein kinase FLT3 (Homo sapiens, UniProt P36888); assay: Inhibition of FLT3 (unknown origin)
T1 sequence (P36888 whole entry): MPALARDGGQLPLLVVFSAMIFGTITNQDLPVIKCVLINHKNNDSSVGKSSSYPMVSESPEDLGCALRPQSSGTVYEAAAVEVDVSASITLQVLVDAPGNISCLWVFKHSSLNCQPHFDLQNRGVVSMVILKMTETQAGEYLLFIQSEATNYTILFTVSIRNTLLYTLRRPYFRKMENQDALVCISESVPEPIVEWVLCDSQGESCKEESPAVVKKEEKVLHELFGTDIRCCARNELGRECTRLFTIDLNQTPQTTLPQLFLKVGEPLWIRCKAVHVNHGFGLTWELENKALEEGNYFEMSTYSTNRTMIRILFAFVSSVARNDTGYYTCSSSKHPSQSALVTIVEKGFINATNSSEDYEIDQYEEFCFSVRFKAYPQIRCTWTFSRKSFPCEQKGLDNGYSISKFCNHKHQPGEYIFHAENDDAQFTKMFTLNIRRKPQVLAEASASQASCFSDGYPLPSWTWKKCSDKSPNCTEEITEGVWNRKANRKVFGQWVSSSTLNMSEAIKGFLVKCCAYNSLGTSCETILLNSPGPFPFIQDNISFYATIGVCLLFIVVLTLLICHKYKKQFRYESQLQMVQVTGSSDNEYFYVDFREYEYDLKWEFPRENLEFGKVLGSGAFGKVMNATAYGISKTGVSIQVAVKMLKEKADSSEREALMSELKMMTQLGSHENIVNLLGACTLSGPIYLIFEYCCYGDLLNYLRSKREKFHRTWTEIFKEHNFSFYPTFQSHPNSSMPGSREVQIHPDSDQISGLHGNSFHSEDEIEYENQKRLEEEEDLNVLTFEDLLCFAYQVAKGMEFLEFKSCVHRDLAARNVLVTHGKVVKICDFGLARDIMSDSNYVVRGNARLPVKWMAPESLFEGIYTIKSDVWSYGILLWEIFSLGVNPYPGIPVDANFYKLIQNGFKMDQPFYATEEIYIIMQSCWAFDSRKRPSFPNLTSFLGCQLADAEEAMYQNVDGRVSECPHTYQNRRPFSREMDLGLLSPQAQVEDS

[9] = target: Serine/threonine-protein kinase PAK 4 (Homo sapiens, UniProt O96013); assay: Inhibition of PAK4 (unknown origin)
How it was run: (§3)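 Single selected panel of recombinant human protein kinases, screened in vitro. The value reported is the IC50 against each kinase.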

[10] = tested on: HL-60; assay: Cytotoxicity against human HL60 cells assessed as growth inhibition after 72 hrs by MTT assay; conditions: HL-60, 72 h
[11] = target: Serine/threonine-protein kinase pim-1 (Homo sapiens, UniProt P11309); assay: Inhibition of Pim-1 (unknown origin)
[12] = tested on: MV4-11; assay: Induction of apoptosis in human MV4-11 cells assessed as late apoptotic cells at 0.1 uM after 24 hrs by annexin V-FITC/propidium iodide staining-based FACS flow cytometric analysis (reference value: 4.28%); type: functional
[13] = target: Fibroblast growth factor receptor 2 (Homo sapiens, UniProt P21802); assay: Inhibition of FGFR2 (unknown origin)
[14] = tested on: MV4-11; assay: Induction of apoptosis in human MV4-11 cells assessed as early apoptotic cells at 0.01 uM after 24 hrs by annexin V-FITC/propidium iodide staining-based FACS flow cytometric analysis (reference value: 1.61%); type: functional
[15] = tested on: SMMC-7721; assay: Cytotoxicity against human SMMC7721 cells assessed as growth inhibition after 72 hrs by MTT assay; conditions: SMMC-7721, 72 h
[16] = tested on: MV4-11; assay: Antitumor activity against FLT3-ITD-positive human MV4-11 cells xenografted in NOD-SCID mouse assessed as tumor growth inhibition at 10 mg/kg/day, po after 3 days by Ki67 staining-based light microscopic analysis relative to vehicle-treated control; type: functional, organism-based
How it was run: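 Mice (NOD-SCID) bearing sc MV4-11 tumors given 10 mg/kg/d by oral gavage. Tumors removed after 2–4 days and formalin-fixed. Sections immunostained for Ki67 (proliferation) or p-STAT5, or TUNEL-stained (apoptosis). Imaged by light microscopy and compared with vehicle group.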

[17] = target: Vascular endothelial growth factor receptor 2 (Homo sapiens, UniProt P35968); assay: Inhibition of VEGFR2 (unknown origin)
[18] = tested on: MV4-11; assay: Induction of apoptosis in human MV4-11 cells after 24 hrs by annexin V-FITC/propidium iodide staining-based FACS flow cytometric analysis; type: functional, cell-based
[19] = target: Receptor tyrosine-protein kinase erbB-2 (Homo sapiens, UniProt P04626); assay: Inhibition of ERBB2 (unknown origin); how it was run: as §3
[20] = target: T1, Receptor-type tyrosine-protein kinase FLT3; assay: Inhibition of FLT3 phosphorylation in human MV4-11 cells after 20 hrs by Western blotting analysis; type: cell-based

Sequence of Vascular endothelial growth factor receptor 2 (Danio rerio, UniProt Q5GIT4) (Q5GIT4 whole entry): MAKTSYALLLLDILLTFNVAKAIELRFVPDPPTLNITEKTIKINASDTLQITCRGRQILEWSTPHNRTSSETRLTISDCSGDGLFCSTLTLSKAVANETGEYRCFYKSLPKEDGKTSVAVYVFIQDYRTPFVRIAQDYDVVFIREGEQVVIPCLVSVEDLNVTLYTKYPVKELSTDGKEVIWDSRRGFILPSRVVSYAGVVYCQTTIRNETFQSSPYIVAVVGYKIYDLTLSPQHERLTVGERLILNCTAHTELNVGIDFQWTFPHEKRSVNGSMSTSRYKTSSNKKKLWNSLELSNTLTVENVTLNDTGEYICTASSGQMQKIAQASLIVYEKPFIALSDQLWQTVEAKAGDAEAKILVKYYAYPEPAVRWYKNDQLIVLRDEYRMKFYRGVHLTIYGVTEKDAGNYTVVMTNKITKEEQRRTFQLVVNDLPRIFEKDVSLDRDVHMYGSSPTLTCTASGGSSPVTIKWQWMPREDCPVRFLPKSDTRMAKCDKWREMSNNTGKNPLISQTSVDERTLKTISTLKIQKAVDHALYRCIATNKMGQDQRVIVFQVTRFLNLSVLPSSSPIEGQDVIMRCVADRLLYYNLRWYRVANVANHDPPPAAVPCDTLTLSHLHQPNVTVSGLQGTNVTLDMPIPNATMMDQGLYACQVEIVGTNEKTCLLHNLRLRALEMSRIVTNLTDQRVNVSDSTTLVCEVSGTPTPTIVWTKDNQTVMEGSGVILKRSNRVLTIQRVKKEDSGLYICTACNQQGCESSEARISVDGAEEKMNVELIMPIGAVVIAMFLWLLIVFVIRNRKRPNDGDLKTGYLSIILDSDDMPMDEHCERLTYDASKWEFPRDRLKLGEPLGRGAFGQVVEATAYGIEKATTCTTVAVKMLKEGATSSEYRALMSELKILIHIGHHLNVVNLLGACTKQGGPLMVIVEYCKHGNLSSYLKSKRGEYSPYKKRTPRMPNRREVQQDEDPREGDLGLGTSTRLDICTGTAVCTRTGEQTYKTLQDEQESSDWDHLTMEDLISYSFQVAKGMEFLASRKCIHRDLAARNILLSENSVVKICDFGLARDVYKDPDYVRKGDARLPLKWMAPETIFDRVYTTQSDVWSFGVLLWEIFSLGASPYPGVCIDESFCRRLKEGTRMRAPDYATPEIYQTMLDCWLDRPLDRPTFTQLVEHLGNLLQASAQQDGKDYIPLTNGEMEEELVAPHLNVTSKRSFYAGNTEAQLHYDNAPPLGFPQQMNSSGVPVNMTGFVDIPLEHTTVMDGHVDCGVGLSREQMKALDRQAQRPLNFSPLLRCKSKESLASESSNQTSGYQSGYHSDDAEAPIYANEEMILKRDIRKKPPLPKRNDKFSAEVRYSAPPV
Sequence of Vascular endothelial growth factor receptor 2 (Danio rerio) (Q5GIT4 whole entry): as above
Sequence of Vascular endothelial growth factor receptor 2 (Homo sapiens, UniProt P35968) (P35968 whole entry): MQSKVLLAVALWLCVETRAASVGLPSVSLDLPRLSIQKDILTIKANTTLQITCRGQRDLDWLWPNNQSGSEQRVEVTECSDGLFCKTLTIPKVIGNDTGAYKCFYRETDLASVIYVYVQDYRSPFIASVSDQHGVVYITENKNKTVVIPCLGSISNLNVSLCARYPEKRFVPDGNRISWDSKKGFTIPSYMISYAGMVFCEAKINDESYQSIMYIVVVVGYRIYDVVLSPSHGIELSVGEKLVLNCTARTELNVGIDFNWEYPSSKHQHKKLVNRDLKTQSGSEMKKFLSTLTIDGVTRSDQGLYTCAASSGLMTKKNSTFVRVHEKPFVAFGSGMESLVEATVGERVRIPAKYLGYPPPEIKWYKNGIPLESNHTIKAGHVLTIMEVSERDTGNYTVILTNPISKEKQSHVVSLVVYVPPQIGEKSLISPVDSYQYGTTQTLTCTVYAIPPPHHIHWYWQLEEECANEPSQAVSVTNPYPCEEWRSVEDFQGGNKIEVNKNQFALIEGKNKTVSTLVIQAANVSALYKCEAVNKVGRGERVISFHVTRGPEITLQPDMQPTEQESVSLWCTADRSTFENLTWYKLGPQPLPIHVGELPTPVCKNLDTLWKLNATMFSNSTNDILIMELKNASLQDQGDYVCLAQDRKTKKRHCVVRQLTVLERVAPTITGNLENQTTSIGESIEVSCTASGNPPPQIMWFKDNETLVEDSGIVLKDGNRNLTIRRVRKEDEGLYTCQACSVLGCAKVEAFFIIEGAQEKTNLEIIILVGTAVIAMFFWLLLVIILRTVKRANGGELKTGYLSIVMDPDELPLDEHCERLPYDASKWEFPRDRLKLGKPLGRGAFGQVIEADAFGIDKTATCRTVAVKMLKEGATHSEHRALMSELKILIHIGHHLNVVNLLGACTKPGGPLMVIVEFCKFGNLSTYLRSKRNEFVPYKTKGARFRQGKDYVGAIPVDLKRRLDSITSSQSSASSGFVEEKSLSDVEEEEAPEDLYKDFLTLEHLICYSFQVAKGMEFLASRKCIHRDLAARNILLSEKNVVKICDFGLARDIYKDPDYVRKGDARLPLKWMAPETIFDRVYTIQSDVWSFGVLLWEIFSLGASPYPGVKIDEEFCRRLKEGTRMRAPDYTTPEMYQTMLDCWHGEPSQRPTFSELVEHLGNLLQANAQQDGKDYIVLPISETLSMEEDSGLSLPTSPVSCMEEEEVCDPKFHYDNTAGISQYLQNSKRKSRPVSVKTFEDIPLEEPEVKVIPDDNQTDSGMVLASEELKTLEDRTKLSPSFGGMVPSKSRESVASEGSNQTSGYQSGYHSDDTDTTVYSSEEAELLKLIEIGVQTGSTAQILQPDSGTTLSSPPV
Sequence of Receptor tyrosine-protein kinase erbB-2 (P04626 whole entry): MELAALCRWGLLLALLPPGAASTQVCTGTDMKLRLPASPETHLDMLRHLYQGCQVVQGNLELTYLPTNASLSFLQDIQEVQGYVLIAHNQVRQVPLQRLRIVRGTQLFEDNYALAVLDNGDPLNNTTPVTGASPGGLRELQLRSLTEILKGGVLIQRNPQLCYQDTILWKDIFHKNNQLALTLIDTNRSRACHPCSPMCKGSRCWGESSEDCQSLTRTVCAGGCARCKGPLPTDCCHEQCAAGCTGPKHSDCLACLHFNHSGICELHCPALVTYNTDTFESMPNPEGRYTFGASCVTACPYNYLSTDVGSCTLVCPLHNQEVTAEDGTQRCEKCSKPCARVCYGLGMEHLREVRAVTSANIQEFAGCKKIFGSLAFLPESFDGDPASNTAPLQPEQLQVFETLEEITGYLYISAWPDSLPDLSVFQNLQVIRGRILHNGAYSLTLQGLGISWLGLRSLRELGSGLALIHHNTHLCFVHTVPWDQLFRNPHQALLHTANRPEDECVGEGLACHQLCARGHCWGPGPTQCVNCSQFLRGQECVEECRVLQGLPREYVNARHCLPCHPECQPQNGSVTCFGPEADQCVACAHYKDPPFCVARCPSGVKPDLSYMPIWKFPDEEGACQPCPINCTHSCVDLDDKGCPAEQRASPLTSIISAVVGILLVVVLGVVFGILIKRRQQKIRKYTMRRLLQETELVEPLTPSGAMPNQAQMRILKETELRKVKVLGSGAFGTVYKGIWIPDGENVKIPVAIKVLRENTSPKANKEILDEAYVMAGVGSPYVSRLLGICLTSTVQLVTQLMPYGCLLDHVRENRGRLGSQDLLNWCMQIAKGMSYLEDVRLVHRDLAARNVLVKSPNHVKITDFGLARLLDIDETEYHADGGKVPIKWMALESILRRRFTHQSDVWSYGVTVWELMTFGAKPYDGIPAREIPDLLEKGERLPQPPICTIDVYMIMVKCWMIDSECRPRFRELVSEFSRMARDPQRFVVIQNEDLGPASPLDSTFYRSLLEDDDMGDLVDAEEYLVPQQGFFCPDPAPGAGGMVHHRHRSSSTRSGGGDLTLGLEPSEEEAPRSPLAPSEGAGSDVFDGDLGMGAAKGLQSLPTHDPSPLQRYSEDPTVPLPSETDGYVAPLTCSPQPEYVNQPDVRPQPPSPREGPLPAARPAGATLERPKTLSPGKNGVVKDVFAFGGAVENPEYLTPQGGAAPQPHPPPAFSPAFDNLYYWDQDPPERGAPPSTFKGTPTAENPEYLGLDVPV
Sequence of Fibroblast growth factor receptor 2 (P21802 whole entry): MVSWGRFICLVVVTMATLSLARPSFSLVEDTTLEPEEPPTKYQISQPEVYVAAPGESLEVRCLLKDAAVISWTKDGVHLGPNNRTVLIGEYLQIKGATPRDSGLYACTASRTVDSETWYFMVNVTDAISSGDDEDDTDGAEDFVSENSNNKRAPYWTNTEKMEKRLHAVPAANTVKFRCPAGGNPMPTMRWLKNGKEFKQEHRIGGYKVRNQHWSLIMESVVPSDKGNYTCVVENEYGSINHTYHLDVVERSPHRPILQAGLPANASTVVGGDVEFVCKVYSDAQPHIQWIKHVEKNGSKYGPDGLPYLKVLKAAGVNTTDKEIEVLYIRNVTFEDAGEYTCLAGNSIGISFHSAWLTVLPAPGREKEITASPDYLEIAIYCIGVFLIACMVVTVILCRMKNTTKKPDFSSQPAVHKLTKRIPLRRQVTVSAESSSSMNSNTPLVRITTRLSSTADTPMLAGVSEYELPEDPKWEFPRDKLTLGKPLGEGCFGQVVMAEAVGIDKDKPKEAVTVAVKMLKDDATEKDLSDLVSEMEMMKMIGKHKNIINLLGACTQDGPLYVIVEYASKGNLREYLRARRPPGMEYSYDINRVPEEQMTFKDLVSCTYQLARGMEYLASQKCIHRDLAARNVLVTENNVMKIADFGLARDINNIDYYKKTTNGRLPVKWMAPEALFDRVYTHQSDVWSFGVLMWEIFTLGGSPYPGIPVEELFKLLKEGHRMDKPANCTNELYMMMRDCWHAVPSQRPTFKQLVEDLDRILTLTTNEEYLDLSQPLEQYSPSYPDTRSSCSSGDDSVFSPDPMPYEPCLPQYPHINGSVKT

O=C(Nc1ccc(Oc2ncnc3[nH]ncc23)cc1)Nc1ccc(Cl)c(C(F)(F)F)c1
IC50 [1]: > 10 µM
TGI [2]: Active
AUC at 24 h [3]: 319 µg·h/mL
IC50 [4]: > 10 µM
IC50 [5]: > 10 µM
IC50 [6]: 2.5 µM
inhibition [7]: Dose-dependent effect
IC50 [8]: 0.039 µM
IC50 [9]: > 10 µM
IC50 [10]: > 10 µM
IC50 [11]: > 10 µM
Activity [12]: 25.8%
IC50 [13]: 1.81 µM
Activity [14]: 5.88%
IC50 [15]: > 10 µM
TGI [16]: Active
IC50 [17]: 0.012 µM
Activity [18]: Dose-dependent effect
IC50 [19]: > 10 µM
IC50 [20]: 0.003 µM
